The source of these data is ChEMBL document CHEMBL1629415, “Biological evaluation of donor-acceptor aminonaphthoquinones as antitumor agents” (Eur J Med Chem, 2010).

Molecules are shown by their SMILES. ≈ marks a conversion by molar mass, not a printed value. Calls of active or inactive are those of the source. The calls are words filed in the database; no cut-off is given here.

Series [1] concerns T-24. Description: Induction of apoptosis in human T24 cells assessed as increase of caspase-3-mediated DEVDase activity at 1 ug/ml after 6 hrs. Format: functional. An outline of the steps:
(§1)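 T24 cells exposed 6 or 24 h at 37 C, washed twice in PBS, lysed and centrifuged. Supernatant incubated with DEVD-AFC substrate, cleavage followed kinetically at room temperature (ex 380 nm, em 500 nm). Activity given as U/mg protein, protein by Lowry method with BSA standard.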

Series [2] relates to T-24. Nature of the series: Induction of apoptosis in human T24 cells assessed as increase of caspase-3-mediated DEVDase activity at 100 ug/ml after 6 hrs. Format: functional. In short, it runs like this:
as §1

A further series concerns DU-145. Description: Cytotoxicity against human DU145 cells after 48 hrs by MTT assay. It is filed as functional, cell-based. The following applies: DU-145, 48 h. In short, it runs like this:
(§2)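 T24, DU145 and MCF7 grown in high-glucose DMEM with 10% fetal calf serum and penicillin/streptomycin. BALB/3T3 mouse fibroblasts grown in the same medium with 10% newborn calf serum. Cells seeded at 10 000/well for 24 h, then exposed 48 h at 37 C. MTT 0.5 mg/mL for 2 h, formazan dissolved in DMSO, read at 550 nm. EC50 is the concentration that lowers MTT reduction by 50% versus untreated control.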
A general note: Formazan colour is commonly taken as a measure of viable cells.

For series [3], the system named is T-24. Description: Anticancer activity against human T24 cells assessed as decreased in intracellular ATP level after 6 hrs by ATPlite assay. It is filed as functional, cell-based. An outline of the steps: (§3)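 T24 cells in high-glucose DMEM with 10% FCS were exposed 6 h at 37 C to compound over a 1–100 range, alongside untreated controls. Intracellular ATP was measured by ATPlite luminescence kit. Groups were compared by one-way ANOVA with Bonferroni test.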
In general terms: Cellular ATP, detected with luciferase, serves as a proxy for viable cell number.

In series [4] the test system is T-24. Nature of the series: Induction of apoptosis in human T24 cells assessed as increase of caspase-3-mediated DEVDase activity at 100 ug/ml after 24 hrs. Format: functional. In short, it runs like this: as §1
The subject of series [5] is T-24. Description: Induction of apoptosis in human T24 cells assessed as increase of caspase-3-mediated DEVDase activity at 10 ug/ml after 6 hrs. Format: functional. In short, it runs like this: as §1
Series [6] deals with T-24. Description: Anticancer activity against human T24 cells assessed as inhibition of cell proliferation at 10 ug/ml after 10 days using crystal violet staining by clonogenic assay. Format: functional. An outline of the steps: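 T24 cells (500) seeded at single-cell density and left to adhere overnight. Compound exposure 24 h, then washed with warm PBS and regrown 10 days in fresh medium. Colonies stained with crystal violet to score clonogenic survival.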

Series [7] concerns T-24. Nature of the series: Induction of apoptosis in human T24 cells assessed as increase of caspase-3-mediated DEVDase activity at 1 ug/ml after 24 hrs. Format: functional. An outline of the steps: as §1
Another series deals with BALB/3T3. Description: Cytotoxicity against mouse BALB/3T3 cells after 48 hrs by MTT assay. Format: cell-based. Particulars: BALB/3T3, 48 h. In short, it runs like this: as §2
A short description of series [8]: Lipophilicity, log P of the compound. It is filed as physicochemical. The following applies: octanol/water.
Series [9] has as its system T-24. Nature of the series: Anticancer activity against human T24 cells assessed as decreased in intracellular ATP level at 100 ug/ml after 6 hrs by ATPlite assay. It is filed as functional, cell-based. In short, it runs like this:
as §3

For the next series, the system named is MCF7. Nature of the series: Cytotoxicity against human MCF7 cells after 48 hrs by MTT assay. Particulars: MCF7, 48 h. It is filed as functional, cell-based. In short, it runs like this: as §2
The test system of series [10] is T-24. Description: Induction of apoptosis in human T24 cells assessed as increase of caspase-3-mediated DEVDase activity at 10 ug/ml after 24 hrs. Format: functional. An outline of the steps: as §1
In series [11] the test system is T-24. Nature of the series: Cytotoxicity against human T24 cells after 48 hrs by MTT assay. It is filed as functional, cell-based. Particulars: T-24, 48 h. An outline of the steps: as §2
For series [12], the system named is T-24. Nature of the series: Induction of apoptosis in human T24 cells assessed as increase of caspase-3-mediated DEVDase activity at 5 ug/ml after 4 hrs. Particulars: in the assay text read “5 uM” for “5 ug/ml”. It is filed as functional. In short, it runs like this: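 Positive-control arm: T24 cells exposed to sanguinarine for 4 h. Lysate supernatant then assayed for DEVD-AFC cleavage kinetically at room temperature (ex 380/em 500 nm), expressed as U/mg protein.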

One may read the EC50 as the concentration needed to bring the measured effect to its halfway point. Read a low EC50 as greater potency. For orientation: inhibition means how much of the control response was suppressed. A word on the logP: it is the decadic logarithm of the partition coefficient of the neutral form, usually between octanol and water. Turning to `COc1ccc(NC2=CC(=O)c3ccccc3C2=O)cc1`, the Activity is 5.9 U/mg in the series on T-24 [1]; 3.4 U/mg in the series with T-24 [2]; “Dose-dependent effect” with T-24 [3]; 3.4 U/mg in the series with T-24 [4]; 5 U/mg in the series on T-24 [5]; 5 U/mg in the series with T-24 [7]. Further, in the series with T-24 [10], the Activity is 4.5 U/mg. In addition, the EC50 with DU-145 worked out at 7.6 mg/L (≈ 27.2 µM); in the series on BALB/3T3 it was 35.7 mg/L (≈ 128 µM); in the series with MCF7, 3.7 mg/L (≈ 13.2 µM); in the series on T-24 [11] it was 8.1 mg/L (≈ 29 µM). Moreover, the inhibition at 10 µg/mL in the series with T-24 [6] (T-24, 240 h) is 75%. The logP in series [8] (read-out: logP) was 1.43. For the same molecule, the result with T-24 [9] was Active.
Turning to `O=C1C=C(Nc2ccccc2)C(=O)c2ccccc21`, the EC50 with DU-145 turned out to be 4 mg/L (≈ 16 µM); in the series on BALB/3T3, 0.2 mg/L (≈ 0.802 µM); in the series with MCF7 it was 2.6 mg/L (≈ 10.4 µM); in the series on T-24 [11], 1.2 mg/L (≈ 4.81 µM). Further, the logP in [8] (read-out: logP) came out at 1.55.
Regarding `O=C1C(Cl)=C(Nc2ccc(O)cc2)C(=O)c2ccccc21`, the EC50 with DU-145 came to 1.9 mg/L (≈ 6.34 µM); with BALB/3T3 it was 0.6 mg/L (≈ 2 µM); in the series with MCF7, 2.8 mg/L (≈ 9.34 µM); with T-24 [11] it was 0.6 mg/L (≈ 2 µM). Besides, in [8] (read-out: logP), the logP came out at 1.2.
For `O=C1C=C(Nc2ccc(O)cc2)C(=O)c2ccccc21`, the Activity with T-24 [1] was 6 U/mg; in the series on T-24 [2] it was 3 U/mg; with T-24 [3], “Dose-dependent effect”; in the series on T-24 [4], 4 U/mg; in the series with T-24 [5], 2.7 U/mg; with T-24 [7], 5.1 U/mg. Also, the Activity with T-24 [10] was 4.9 U/mg. Further, the EC50 in the series on DU-145 was determined as 0.9 mg/L (≈ 3.39 µM); in the series on BALB/3T3, 6 mg/L (≈ 22.6 µM); in the series with MCF7, 0.8 mg/L (≈ 3.02 µM); with T-24 [11], 2.3 mg/L (≈ 8.67 µM). Besides, the outcome in the series with T-24 [6] and in the series on T-24 [9] was Active. In addition, in series [8] (read-out: logP), the logP is 1.16.
On to `COc1ccc(OC)c(NC2=CC(=O)c3ccccc3C2=O)c1`, for which the EC50 in the series on DU-145 is 35.2 mg/L (≈ 114 µM); in the series on BALB/3T3, 11.5 mg/L (≈ 37.2 µM); in the series on MCF7 it was 1.2 mg/L (≈ 3.88 µM); in the series with T-24 [11], 10.9 mg/L (≈ 35.2 µM). In series [8] (read-out: logP), the logP was found to be 1.3.
`O=C1C(Cl)=C(Nc2ccccc2)C(=O)c2ccccc21`: the EC50 in the series on DU-145 amounted to 66.8 mg/L (≈ 235 µM); in the series with BALB/3T3, 9.1 mg/L (≈ 32.1 µM); with MCF7, 6.3 mg/L (≈ 22.2 µM); in the series on T-24 [11], 14.8 mg/L (≈ 52.2 µM). This molecule yielded a logP in series [8] of 1.59.
As for `COc1ccc(OC)c(NC2=C(Cl)C(=O)c3ccccc3C2=O)c1`, the EC50 in the series with DU-145 amounted to 6 mg/L (≈ 17.5 µM); in the series with BALB/3T3, 0.7 mg/L (≈ 2.04 µM); with MCF7 it was 4.6 mg/L (≈ 13.4 µM); with T-24 [11] it was 2.4 mg/L (≈ 6.98 µM). For the same molecule, the logP in [8] (read-out: logP) worked out at 1.34.
`CN(C1=CC(=O)c2ccccc2C1=O)c1ccccc1`: the EC50 in the series on DU-145 amounted to 20.9 mg/L (≈ 79.4 µM); in the series on BALB/3T3, 43.3 mg/L (≈ 164 µM); in the series with MCF7, 7.8 mg/L (≈ 29.6 µM); in the series with T-24 [11], 8.4 mg/L (≈ 31.9 µM). Further, in series [8] (read-out: logP), the logP is 2.34.
For `CN(C1=C(Cl)C(=O)c2ccccc2C1=O)c1ccccc1`, in that order: 6.7 mg/L (≈ 22.5 µM), 0.8 mg/L (≈ 2.69 µM), 1.2 mg/L (≈ 4.03 µM), 6 mg/L (≈ 20.2 µM) and 2.38.
Take `C[n+]1cc2c3c(ccc2c2ccc4cc5c(cc4c21)OCO5)OCO3` [SANGUINARIUM]: in the series with T-24 [12], the Activity stood at 639.2 U/mg.
As for `Cc1ccccc1NC1=C(Cl)C(=O)c2ccccc2C1=O`, the EC50 was found to be 25.8 mg/L (≈ 86.7 µM) in the series on DU-145, 3.2 mg/L (≈ 10.7 µM) in the series on BALB/3T3, 4.9 mg/L (≈ 16.5 µM) in the series on MCF7 and 9.3 mg/L (≈ 31.2 µM) in the series with T-24 [11]. For the same molecule, the logP in series [8] (read-out: logP) is 2.08.
For `Cc1ccccc1NC1=CC(=O)c2ccccc2C1=O`, in that order: 7.7 mg/L (≈ 29.2 µM), 6.2 mg/L (≈ 23.5 µM), 0.8 mg/L (≈ 3.04 µM), 7.7 mg/L (≈ 29.2 µM) and 2.04.
For `COc1ccc(NC2=C(Cl)C(=O)c3ccccc3C2=O)cc1`, in that order: above 1000 mg/L, 13.7 mg/L (≈ 43.7 µM), above 1000 mg/L, 438 mg/L (≈ 1390 µM) and 1.46.
